These results are taken from ChEMBL document CHEMBL3124872, “Discovery and early development of TMC647055, a non-nucleoside inhibitor of the hepatitis C virus NS5B polymerase” (J Med Chem, 2014).

The source made the active and inactive calls. No cut-off for these calls is given here.

Series [1] concerns Homo sapiens. As to the kind of experiment: Toxicity in HCV genotype 1-infected patient assessed as effect on laboratory parameters at 500 to 1000 mg, po bid for 5 days followed by morning dose on day 6. The format is organism-based. Particulars: in vivo, 120 h. A digest of the protocol:
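HCV genotype 1-infected patients given oral b.i.d. doses of 500 or 1000 mg for 5 days plus a morning dose on day 6, in hydroxypropyl-β-cyclodextrin vehicle; adverse events with grading, laboratory parameters, vital signs, food consumption, appetite and ECG monitored.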

Series [2] has as its system Hepatitis C virus. As to the kind of experiment: Antiviral activity against Hepatitis C virus harboring […] A156V mutant infected in human HuH7 by luciferase reporter gene assay. The format is functional, organism-based. Particulars: Hepacivirus hominis; Huh-7.
In series [3] the test system is Hepatitis C virus. As to the kind of experiment: Antiviral activity against Hepatitis C virus genotype 1a infected in human assessed as log10 reduction in HCV RNA level at 1000 mg, po bid for 5 days followed by morning dose on day 6 relative to control. Format: functional, Hepacivirus hominis, subtype 1a. The essentials: (§1)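 Oral b.i.d. dosing of HCV genotype 1-infected patients at 500 mg or 1000 mg for 5 days, plus a morning dose on day 6, in hydroxypropyl-β-cyclodextrin vehicle. Read-out was the median maximum decrease in plasma HCV RNA from baseline (log10), using patients with HCV RNA data available up to Day 6.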

The subject of series [4] is Hepatitis C virus. As to the kind of experiment: Antiviral activity against Hepatitis C virus genotype 1b infected in human HuH7 assessed as suppression of formation of resistant colonies at 1.5 uM preincubated for 2 weeks followed by 3 week rebound phase by RT-PCR analysis. Format: functional, organism-based. To be noted: Hepacivirus hominis, Huh-7. A digest of the protocol: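 Huh7-Luc genotype 1b replicon cells were incubated for 14 days with the NNI alone (up to 3.75 μM), with TMC435 alone, or with both. A 3-week rebound phase without inhibitor followed, tracking replicon RNA clearance. A parallel colony formation run exposed the cells for 2−3 weeks and scored resistant colonies.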

Series [5] relates to Hepatitis C virus. As to the kind of experiment: Antiviral activity against Hepatitis C virus genotype 1a infected in human assessed as log10 reduction in HCV RNA level at 500 mg, po bid for 5 days followed by morning dose on day 6 relative to control. The format is functional, Hepacivirus hominis, subtype 1a. A digest of the protocol: as §1
The test system of series [6] is Homo sapiens. As to the kind of experiment: Toxicity in human assessed as effect on food consumption at 300 to 1250 mg, po bid for 5 days followed by morning dose on day 6. The format is organism-based. To be noted: in vivo, 120 h. The essentials: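 Healthy volunteers given oral b.i.d. doses of 300, 1000 or 1250 mg for 5 days plus a morning dose on day 6, in hydroxypropyl-β-cyclodextrin vehicle; adverse events, laboratory parameters, vital signs, food consumption, appetite, ECG and plasma 4-β-hydroxycholesterol (CYP3A4 induction marker) monitored.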

For series [7], the system named is Homo sapiens. As to the kind of experiment: Toxicity in human assessed as gastrointestinal side-effects at 300 to 1250 mg, po bid for 5 days followed by morning dose on day 6. Format: organism-based. Particulars: in vivo, 120 h. A digest of the protocol:
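Oral b.i.d. dosing for 5 days plus a single morning dose on day 6, in a hydroxypropyl-β-cyclodextrin vehicle. Healthy volunteers received 300, 1000 or 1250 mg; HCV genotype 1-infected patients received 500 or 1000 mg. Monitoring covered adverse events graded by severity, laboratory parameters, vital signs, food consumption, appetite and ECG.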

In the case of `COc1ccc2c(c1)C=C1Cn3c-2c(C2CCCCC2)c2ccc(cc23)C(=O)NS(=O)(=O)N(C)CCOCCN(C)C1=O` [TMC-647055], the Activity entry is reported as “Non-toxic” with Homo sapiens [1], “Non-toxic” in the series on Homo sapiens [6] and “Toxic” in the series on Homo sapiens [7]. Besides, the outcome in the series on Hepatitis C virus [2] and with Hepatitis C virus [4] was Active. In addition, the FC amounted to 2.4 with Hepatitis C virus [3] and 1.4 in the series with Hepatitis C virus [5].
